# Experimental data published in ChEMBL document CHEMBL5154713, “Illuminating a Dark Kinase: Structure-Guided Design, Synthesis, and Evaluation of a Potent Nek1 Inhibitor and Its Effects on the Embryonic Zebrafish Pronephros” (J Med Chem, 2022).
# Assays:
# Homo sapiens [1] = organism: Homo sapiens; assay: Inhibition of human full length recombinant CDK2/cyclinE assessed as residual activity at 1 uM using histone H1 as substrate incubated for 40 mins in presence of [gamma 33P]-ATP by radiometric scintillation counting assay relative to control
# Procedure, shortened: (§1)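 Commercial radiometric panel of 50 kinases. Each recombinant human kinase was tested at a single compound concentration of 1 μM. ATP was set within 15 μM of the apparent Km for ATP for each kinase. Residual activity is relative to control and is the mean of two independent experiments.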
# [2] = biological target: Serine/threonine-protein kinase Nek7 (Homo sapiens) (UniProt Q8TDX7); assay: Inhibition of recombinant human NEK7 (2 to end residues) assessed as residual activity at 1 uM using FLAKSFGSPNRAYKK as substrate measured after 40 mins in presence of [gamma33P]ATP by radiometric scintillation counting method relative to control; procedure, shortened: as §1
# Homo sapiens [3] = organism: Homo sapiens; assay: Inhibition of recombinant full length human CK2alpha2 assessed as residual activity at 1 uM using RRRDDDSDDD as substrate incubated 40 mins in presence of [gamma-33ATP] by scintillation counting based radiometry assay relative to control; procedure, shortened: as §1
# [4] = biological target: Serine/threonine-protein kinase PLK3 (Homo sapiens) (UniProt Q9H4B4); assay: Inhibition of recombinant human Plk3 (19 to 301 residues) assessed as residual activity at 1 uM using casein as substrate measured after 40 mins in presence of [gamma33P]ATP by radiometric scintillation counting method relative to control; procedure, shortened: as §1
# [5] = biological target: Phosphatidylinositol 4,5-bisphosphate 3-kinase catalytic subunit beta isoform (Homo sapiens) (UniProt P42338); assay: Inhibition of human full length recombinant PI3Kbeta assessed as residual activity using phosphatidylinositol 4,5-bisphosphate as substrate at 1 uM incubated for 40 mins in presence of ATP by HTRF assay relative to control
# [6] = biological target: Serine/threonine-protein kinase pim-1 (Homo sapiens) (UniProt P11309); assay: Inhibition of human full length recombinant Pim1 assessed as residual activity at 1 uM using KKRNRTLTV as substrate incubated for 40 mins in presence of [gamma 33P]-ATP by radiometric scintillation counting assay relative to control; procedure, shortened: as §1
# [7] = biological target: MAP kinase-activated protein kinase 5 (Homo sapiens) (UniProt Q8IW41); assay: Inhibition of human full length PRAK assessed as residual activity at 1 uM using KKLRRTLSVA as substrate incubated for 40 mins in presence of [gamma 33P]-ATP by radiometric scintillation counting assay relative to control; procedure, shortened: as §1
# [8] = Toxicity in fluorescence-labelled Zebrafish pronephron assessed as increase in growth of fluid-filled cysts at 10 to 20 uM; parameters: species or system Danio rerio; conditions: in vivo, dose 10-20 µM
# Procedure, shortened: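 Wild-type embryos exposed from 6 hpf to E3/0.2% DMSO controls or 10 and 20 μM compound, in E3 with 75 μM PTU. At 48 h, 100 nM PT-Yellow for 20 min, washed, then returned to compound up to 96 h total. Anesthetized embryos imaged in agarose molds by widefield microscopy, 33 Z-slices. Tubule fluorescence and area quantified from summed deconvolved projections. n = 3–5.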
# [9] = biological target: Serine/threonine-protein kinase tousled-like 1 (Homo sapiens) (UniProt Q9UKI8); assay: Inhibition of human full length recombinant TLK1 assessed as residual activity at 1 uM using casein as substrate incubated for 40 mins in presence of [gamma 33P]-ATP by radiometric scintillation counting assay relative to control; procedure, shortened: as §1
# [10] = biological target: Phosphatidylinositol 4,5-bisphosphate 3-kinase catalytic subunit delta isoform (Homo sapiens) (UniProt O00329); assay: Inhibition of human full length recombinant PI3Kdelta assessed as residual activity at 1 uM using phosphatidylinositol 4,5-bisphosphate as substrate incubated for 40 mins in presence ofATP by HTRF assay relative to control
# [11] = biological target: Mitogen-activated protein kinase kinase kinase 5 (Homo sapiens) (UniProt Q99683); assay: Inhibition of recombinant human ASK1 (649 to 946 residues) assessed as residual activity at 1 uM using myelin basic protein as substrate measured after 40 mins in presence of [gamma33P]ATP by radiometric scintillation counting method; procedure, shortened: as §1
# [12] = system: Tyrosine-protein kinase ABL1 (Homo sapiens), P00519 [Q252H]; assay: Inhibition of human Abl Q252H mutant (27 to end residues) assessed as residual activity at 1 uM using EAIYAAPFAKKK as substrate incubated for 40 mins in presence of [gamma 33P]-ATP by radiometric scintillation counting assay relative to control; procedure, shortened: as §1
# [13] = Toxicity in wild-type Zebrafish embryos assessed as effect on normal eye development at 0.05 to 30 uM measured upto 120 hrs; parameters: species or system Danio rerio; conditions: in vivo, dose 0.05-30 µM
# Procedure, shortened: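 Wild-type embryos, 15 per group with intact chorions, dosed at 6 hpf with 0.05–30 μM final concentrations in E3, diluted from a DMSO stock. Survival checked every 24 h by heartbeat over 120 h, and phenotypes assessed visually. At least triplicate, 5 replicates at 30 μM.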
# [14] = biological target: Tyrosine-protein kinase SYK (Homo sapiens) (UniProt P43405); assay: Inhibition of recombinant full-length human Syk at 1 uM assessed as residual activity at 1 uM using poly(Glu, Tyr) 4:1 as substrate measured after 40 mins in presence of [gamma33P]ATP by radiometric scintillation counting method relative to control; procedure, shortened: as §1
# [15] = Permeability across apical to basolateral side in human Caco-2 cells assessed as drug recovery at pH 6.5 to 7.4 by HPLC-MS/MS analysis; type: ADME, cell-based; conditions: Caco-2, pH 6.5, read-out: Drug recovery
# Procedure, shortened: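 Commercial Caco-2 assay, apical-to-basolateral direction at pH 6.5/7.4. Permeability and percent recovery taken from HPLC-MS/MS peak area response. Propranolol, labetalol, colchicine and ranitidine run in parallel as references.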
# [16] = biological target: Interleukin-1 receptor-associated kinase 4 (Homo sapiens) (UniProt Q9NWZ3); assay: Inhibition of human full length IRAK4 assessed as residual activity at 1 uM using myelin basic protein as substrate incubated for 40 mins in presence of [gamma 33P]-ATP by radiometric scintillation counting assay relative to control; procedure, shortened: as §1
# [17] = biological target: Serine/threonine-protein kinase Nek6 (Homo sapiens) (UniProt Q9HC98); assay: Inhibition of human NEK6 (2 to end residues) assessed as residual activity at 1 uM using FLAKSFGSPNRAYKK as substrate incubated for 40 mins in presence of [gamma 33P]-ATP by radiometric scintillation counting assay relative to control; procedure, shortened: as §1
# [18] = biological target: Eukaryotic elongation factor 2 kinase (Homo sapiens) (UniProt O00418); assay: Inhibition of human eEF-2K (2 to end residues) assessed as residual activity at 1 uM using RKKFGESEKTKTKEFL as substrate incubated for 40 mins in presence of [gamma 33P]-ATP by radiometric scintillation counting assay relative to control; procedure, shortened: as §1
# [19] = Solubility of the compound in E3 medium with DMSO incubated for 24 hrs by DAD-HPLC based shake flask method; type: physicochemical
# Procedure, shortened: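 Shake-flask solubility: saturated solution in E3-medium shaken 24 h at 25 °C, then HPLC-DAD at 280 nm. Concentration read by interpolation from a calibration series of 1–100 μM standards in acetonitrile, prepared from a 10 mM DMSO stock. Triplicate.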
# Serine/threonine-protein kinase Nek7 (Homo sapiens), sequence (Q8TDX7 whole entry, looked up): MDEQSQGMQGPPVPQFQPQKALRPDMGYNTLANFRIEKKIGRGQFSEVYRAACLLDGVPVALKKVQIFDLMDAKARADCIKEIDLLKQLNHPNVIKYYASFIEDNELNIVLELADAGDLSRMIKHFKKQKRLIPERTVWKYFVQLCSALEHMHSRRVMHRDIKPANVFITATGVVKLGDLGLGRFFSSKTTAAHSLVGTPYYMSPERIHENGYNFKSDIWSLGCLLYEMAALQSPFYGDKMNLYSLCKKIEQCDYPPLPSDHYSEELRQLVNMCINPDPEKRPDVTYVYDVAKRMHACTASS
# Phosphatidylinositol 4,5-bisphosphate 3-kinase catalytic subunit delta isoform (Homo sapiens), sequence (O00329 whole entry, the tested form may be a part, canonical isoform): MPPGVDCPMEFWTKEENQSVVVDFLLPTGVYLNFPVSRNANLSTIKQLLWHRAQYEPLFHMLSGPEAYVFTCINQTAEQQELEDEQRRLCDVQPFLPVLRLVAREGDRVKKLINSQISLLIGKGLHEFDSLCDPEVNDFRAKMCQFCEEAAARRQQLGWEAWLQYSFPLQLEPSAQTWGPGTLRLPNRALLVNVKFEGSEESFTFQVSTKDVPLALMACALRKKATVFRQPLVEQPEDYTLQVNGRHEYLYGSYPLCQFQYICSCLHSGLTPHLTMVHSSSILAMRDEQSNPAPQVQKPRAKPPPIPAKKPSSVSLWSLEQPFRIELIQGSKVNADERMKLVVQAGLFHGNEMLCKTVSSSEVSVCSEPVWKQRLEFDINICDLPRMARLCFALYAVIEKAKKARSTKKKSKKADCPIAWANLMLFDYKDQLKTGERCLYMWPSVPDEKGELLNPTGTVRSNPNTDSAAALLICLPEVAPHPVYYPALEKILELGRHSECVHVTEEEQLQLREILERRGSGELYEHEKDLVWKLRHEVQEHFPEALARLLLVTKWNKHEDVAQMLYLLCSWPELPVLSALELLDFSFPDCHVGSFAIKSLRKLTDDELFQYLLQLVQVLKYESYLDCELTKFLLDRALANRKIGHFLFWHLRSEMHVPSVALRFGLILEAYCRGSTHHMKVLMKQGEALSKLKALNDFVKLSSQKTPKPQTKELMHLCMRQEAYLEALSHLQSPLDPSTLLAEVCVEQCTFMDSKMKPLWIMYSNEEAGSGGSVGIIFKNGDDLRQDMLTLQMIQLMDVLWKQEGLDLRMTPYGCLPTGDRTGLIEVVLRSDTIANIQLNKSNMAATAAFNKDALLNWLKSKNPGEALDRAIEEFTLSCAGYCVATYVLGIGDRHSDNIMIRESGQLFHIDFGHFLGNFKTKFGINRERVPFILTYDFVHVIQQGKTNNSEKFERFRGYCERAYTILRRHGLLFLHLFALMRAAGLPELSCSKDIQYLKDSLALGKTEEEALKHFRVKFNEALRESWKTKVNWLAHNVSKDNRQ
# Interleukin-1 receptor-associated kinase 4 (Homo sapiens), sequence (Q9NWZ3 whole entry): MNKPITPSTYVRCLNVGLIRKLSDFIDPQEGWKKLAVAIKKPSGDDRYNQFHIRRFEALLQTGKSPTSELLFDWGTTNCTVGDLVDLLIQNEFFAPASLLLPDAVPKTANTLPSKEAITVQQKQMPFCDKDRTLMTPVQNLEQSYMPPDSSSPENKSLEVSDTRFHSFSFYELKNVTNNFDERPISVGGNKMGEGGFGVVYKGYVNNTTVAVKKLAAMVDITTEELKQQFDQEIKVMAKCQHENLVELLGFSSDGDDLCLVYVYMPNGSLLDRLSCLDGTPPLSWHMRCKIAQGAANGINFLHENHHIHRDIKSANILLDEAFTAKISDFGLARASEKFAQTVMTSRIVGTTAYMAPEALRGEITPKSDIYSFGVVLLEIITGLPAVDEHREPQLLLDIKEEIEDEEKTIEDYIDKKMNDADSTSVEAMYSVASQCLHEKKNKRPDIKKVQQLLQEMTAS
# Serine/threonine-protein kinase Nek6 (Homo sapiens), sequence (Q9HC98 whole entry): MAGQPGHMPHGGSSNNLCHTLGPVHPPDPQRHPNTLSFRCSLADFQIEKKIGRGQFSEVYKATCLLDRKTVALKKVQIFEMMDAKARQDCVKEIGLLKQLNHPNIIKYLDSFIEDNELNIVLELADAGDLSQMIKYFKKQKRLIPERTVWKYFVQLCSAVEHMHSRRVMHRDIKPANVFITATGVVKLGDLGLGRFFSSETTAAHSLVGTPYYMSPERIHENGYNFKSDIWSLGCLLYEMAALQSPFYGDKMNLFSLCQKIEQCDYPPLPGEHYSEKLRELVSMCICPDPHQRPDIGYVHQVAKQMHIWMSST
# Serine/threonine-protein kinase tousled-like 1 (Homo sapiens), sequence (Q9UKI8 whole entry, canonical isoform): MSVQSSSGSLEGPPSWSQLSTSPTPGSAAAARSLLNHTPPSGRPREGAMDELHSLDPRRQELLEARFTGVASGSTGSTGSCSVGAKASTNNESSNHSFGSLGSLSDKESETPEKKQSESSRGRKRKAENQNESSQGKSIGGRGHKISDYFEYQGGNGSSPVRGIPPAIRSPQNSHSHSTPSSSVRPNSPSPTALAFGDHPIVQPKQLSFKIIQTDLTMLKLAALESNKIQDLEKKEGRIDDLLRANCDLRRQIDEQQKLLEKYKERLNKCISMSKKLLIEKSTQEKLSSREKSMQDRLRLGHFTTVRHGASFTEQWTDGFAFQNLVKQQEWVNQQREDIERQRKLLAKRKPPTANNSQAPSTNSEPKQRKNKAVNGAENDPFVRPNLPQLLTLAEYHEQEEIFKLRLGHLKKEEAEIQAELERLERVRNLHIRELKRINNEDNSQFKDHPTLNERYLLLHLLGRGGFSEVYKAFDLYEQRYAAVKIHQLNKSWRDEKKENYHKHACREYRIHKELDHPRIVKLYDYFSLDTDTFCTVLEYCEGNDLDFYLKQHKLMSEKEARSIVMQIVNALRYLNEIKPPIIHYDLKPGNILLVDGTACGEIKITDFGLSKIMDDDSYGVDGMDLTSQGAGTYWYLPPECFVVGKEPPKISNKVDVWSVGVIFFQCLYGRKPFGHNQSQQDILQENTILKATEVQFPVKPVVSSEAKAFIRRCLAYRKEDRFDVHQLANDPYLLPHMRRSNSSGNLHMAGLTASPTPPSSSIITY
# Mitogen-activated protein kinase kinase kinase 5 (Homo sapiens), sequence (Q99683 whole entry, the tested form may be a part): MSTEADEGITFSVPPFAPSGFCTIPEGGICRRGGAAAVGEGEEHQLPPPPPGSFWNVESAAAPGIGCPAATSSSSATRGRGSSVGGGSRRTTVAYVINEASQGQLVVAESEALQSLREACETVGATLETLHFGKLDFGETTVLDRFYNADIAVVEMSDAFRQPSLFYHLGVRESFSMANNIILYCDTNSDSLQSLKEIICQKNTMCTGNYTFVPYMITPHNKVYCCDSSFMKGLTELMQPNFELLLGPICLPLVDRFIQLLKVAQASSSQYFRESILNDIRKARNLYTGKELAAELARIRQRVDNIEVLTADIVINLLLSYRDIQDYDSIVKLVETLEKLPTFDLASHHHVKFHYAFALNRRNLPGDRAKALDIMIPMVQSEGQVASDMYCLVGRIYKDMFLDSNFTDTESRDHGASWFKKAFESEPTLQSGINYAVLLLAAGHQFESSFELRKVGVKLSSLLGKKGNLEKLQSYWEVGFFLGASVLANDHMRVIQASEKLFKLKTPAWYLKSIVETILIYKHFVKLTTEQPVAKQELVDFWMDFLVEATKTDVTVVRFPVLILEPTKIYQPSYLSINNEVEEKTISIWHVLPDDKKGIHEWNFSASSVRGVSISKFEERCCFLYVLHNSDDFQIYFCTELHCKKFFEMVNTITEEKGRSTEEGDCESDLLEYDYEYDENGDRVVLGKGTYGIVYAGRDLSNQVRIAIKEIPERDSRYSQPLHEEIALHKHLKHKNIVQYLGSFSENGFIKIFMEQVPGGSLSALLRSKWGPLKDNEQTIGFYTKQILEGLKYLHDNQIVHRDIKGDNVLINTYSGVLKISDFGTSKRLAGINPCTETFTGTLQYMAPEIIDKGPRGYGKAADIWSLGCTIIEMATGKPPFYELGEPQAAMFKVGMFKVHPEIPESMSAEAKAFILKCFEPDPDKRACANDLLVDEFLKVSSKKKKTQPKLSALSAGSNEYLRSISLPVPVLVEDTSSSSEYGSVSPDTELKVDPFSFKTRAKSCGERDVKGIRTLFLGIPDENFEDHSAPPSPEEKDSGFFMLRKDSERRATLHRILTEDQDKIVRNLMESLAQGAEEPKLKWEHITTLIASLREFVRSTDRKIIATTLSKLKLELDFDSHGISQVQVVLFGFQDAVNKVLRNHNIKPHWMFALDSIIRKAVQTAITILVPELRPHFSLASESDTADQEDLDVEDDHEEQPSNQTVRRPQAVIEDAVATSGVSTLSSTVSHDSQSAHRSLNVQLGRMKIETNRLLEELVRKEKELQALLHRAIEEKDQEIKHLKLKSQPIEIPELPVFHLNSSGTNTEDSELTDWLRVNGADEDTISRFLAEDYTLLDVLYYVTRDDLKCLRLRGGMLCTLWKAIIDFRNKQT
# Serine/threonine-protein kinase pim-1 (Homo sapiens), sequence (P11309 whole entry, looked up): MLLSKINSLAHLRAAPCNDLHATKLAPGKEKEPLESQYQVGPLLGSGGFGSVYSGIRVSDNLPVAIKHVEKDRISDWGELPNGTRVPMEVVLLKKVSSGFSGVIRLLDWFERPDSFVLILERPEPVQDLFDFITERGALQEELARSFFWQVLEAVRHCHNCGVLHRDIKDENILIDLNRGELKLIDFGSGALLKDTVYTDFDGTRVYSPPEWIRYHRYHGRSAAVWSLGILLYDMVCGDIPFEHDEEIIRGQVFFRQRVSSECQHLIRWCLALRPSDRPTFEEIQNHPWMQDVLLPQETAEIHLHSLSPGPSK
# MAP kinase-activated protein kinase 5 (Homo sapiens), sequence (Q8IW41 whole entry): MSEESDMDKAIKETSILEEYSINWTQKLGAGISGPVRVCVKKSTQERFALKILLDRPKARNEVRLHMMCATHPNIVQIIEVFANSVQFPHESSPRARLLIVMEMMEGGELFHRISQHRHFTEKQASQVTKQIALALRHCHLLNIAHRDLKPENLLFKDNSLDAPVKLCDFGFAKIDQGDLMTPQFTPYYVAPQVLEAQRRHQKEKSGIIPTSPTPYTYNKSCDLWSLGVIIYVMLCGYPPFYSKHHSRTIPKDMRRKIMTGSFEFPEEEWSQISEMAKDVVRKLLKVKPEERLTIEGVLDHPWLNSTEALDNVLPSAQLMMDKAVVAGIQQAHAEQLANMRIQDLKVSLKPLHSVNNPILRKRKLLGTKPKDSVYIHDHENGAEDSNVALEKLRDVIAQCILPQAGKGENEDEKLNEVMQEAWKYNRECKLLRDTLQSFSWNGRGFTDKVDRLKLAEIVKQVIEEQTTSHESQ
compound,measurement,setting,value
O=S(=O)(N[C@@H](CO)Cc1c[nH]c2ccccc12)c1ccc(-c2ccnc3[nH]ccc23)cc1,Activity,Homo sapiens [1],> 75%
same,Activity,[2],> 75%
same,Activity,Homo sapiens [3],> 75%
same,Activity,[4],> 75%
same,Activity,[5],> 75%
same,Activity,[6],> 75%
same,Activity,[7],> 75%
same,Activity,[8],Toxic
same,Activity,[9],> 75%
same,Activity,[10],> 75%
same,Activity,[11],> 75%
same,Activity,[12],> 75%
same,Activity,[13],Non-Toxic
same,Activity,[14],> 75%
same,recovery,[15],45%
same,Activity,[16],> 75%
same,Activity,[17],> 75%
same,Activity,[18],> 75%
same,solubility at 24 h,[19],13.9 µg/mL
